These results are taken from ChEMBL document CHEMBL1145075, “A new class of diamine-based human histamine H3 receptor antagonists: 4-(aminoalkoxy)benzylamines” (J Med Chem, 2003).

pKi: −log10 of the molar value. Some results are limits rather than exact numbers.

The target in series [1] is T1, Histamine H3 receptor (Homo sapiens, UniProt Q9Y5N1). Put plainly: Histamine-induced inhibition of forskolin- stimulated cAMP accumulation in SK-N-MC cells overexpressing the human Histamine H3 receptor. Format: functional, cell-based. The settings on record: read-out: pA2 (converted). In a few lines:
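SK-N-MC sublines stably expressing human H3 receptor plus β-galactosidase reporter driven by multiple cAMP responsive elements. Compound added to media, forskolin (5 μM final) 5 min later, then 6 h at 37 °C. Cells PBS-washed, lysed, color developed with chlorophenol red β-D-galactopyranoside, absorbance 570 nm. pA2 from Schild regression of EC50 values.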

For series [2], the target named is T1, Histamine H3 receptor. Put plainly: In vitro binding affinity for human Histamine H3 receptor by displacing N-[3H]-methylhistamine in SK-N-MC cells was determined. Format: cell-based. The method, boiled down:
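Cloned human H3 receptor stably expressed in SK-N-MC cells; binding run per an earlier published procedure.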

Series [3] can be described thus: Human plasma protein binding activity was determined. Format: ADME, cell-free. The method, boiled down:
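Human plasma protein binding measured by an outside contract laboratory.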

Series [4] deals with Histamine H3 receptor (Rattus norvegicus, UniProt Q9QYN8). The series can be described thus: In vitro binding affinity for rat Histamine H3 receptor by displacing N-[3H]-methylhistamine in rat cortex membranes was determined.
A short description of series [5]: stabilit in human liver microsome expressed as Half life. The conditions noted are these: liver microsomes. Format: ADME. In a few lines:
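Stability in human liver microsomes measured by an outside contract laboratory; reported as half-life.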

T1 sequence (Q9Y5N1 whole entry): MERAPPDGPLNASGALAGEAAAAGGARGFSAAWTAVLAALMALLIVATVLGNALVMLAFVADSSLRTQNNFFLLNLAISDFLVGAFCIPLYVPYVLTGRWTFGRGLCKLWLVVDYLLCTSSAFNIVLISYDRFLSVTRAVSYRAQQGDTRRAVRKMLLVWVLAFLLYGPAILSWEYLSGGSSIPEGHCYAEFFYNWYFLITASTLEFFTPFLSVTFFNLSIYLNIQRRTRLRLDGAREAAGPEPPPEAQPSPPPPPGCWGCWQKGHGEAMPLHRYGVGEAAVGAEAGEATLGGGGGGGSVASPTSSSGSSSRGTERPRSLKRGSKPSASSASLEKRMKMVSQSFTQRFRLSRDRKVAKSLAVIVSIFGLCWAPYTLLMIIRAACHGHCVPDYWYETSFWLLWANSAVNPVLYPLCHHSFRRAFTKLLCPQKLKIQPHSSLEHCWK
Chain of Histamine H3 receptor (Rattus norvegicus, UniProt Q9QYN8) (Q9QYN8 whole entry): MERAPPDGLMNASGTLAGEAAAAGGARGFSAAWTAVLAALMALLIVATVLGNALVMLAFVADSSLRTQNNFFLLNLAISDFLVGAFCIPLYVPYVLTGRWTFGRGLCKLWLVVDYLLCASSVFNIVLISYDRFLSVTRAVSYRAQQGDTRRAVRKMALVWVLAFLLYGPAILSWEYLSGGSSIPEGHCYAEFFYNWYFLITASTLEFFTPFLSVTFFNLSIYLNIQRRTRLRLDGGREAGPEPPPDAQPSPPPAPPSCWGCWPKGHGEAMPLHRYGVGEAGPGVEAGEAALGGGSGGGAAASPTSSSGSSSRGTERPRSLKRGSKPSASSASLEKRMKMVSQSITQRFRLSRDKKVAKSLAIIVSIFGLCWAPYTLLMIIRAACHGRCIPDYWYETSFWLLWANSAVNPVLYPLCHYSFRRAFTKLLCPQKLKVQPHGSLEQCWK

For `c1cc(OCCN2CCCCC2)ccc1CN1CCCCC1`, the Kb on Histamine H3 receptor [1] is 8.91 nM. At Histamine H3 receptor [2], this molecule showed a pKi of 8.05. The molecule `CCN(CC)CCOc1ccc(CN2CCCCC2)cc1` gave a negative-log Ki (pKi) at Histamine H3 receptor [2] of 7.30. `CCN(CC)CCCOc1ccc(CN2CCCCC2)cc1` had a negative-log Ki (pKi) on Histamine H3 receptor [2] of 8.91. `c1ccc2c(c1)CCN(Cc1ccc(OCCCN3CCCCC3)cc1)C2` had a negative-log Ki (pKi) on Histamine H3 receptor [2] of 8.77. `c1cc(OCCCN2CCOCC2)ccc1CN1CCCCC1` showed a pKi at Histamine H3 receptor [2] of 8.64. In the case of `c1cc(OCCCN2CCCCC2)ccc1CN1CCOCC1`, the Kb on Histamine H3 receptor [1] was 0.537 nM. The pKi on Histamine H3 receptor [2] was 9.06. The matching figures for `CN(C)CCOc1ccc(CN2CCCCC2)cc1`: 10.5 nM and 8.41. In the case of `c1cc(OCCCN2CCCCC2)ccc1CNC1CCCCC1`, the Kb at Histamine H3 receptor [1] is 0.195 nM. On Histamine H3 receptor [2], the negative logarithm of the Ki (pKi) is 9.29. `CN1CCN(Cc2ccc(OCCCN3CCCCC3)cc2)CC1`: the negative-log Ki (pKi) at Histamine H3 receptor [2] was 8.87. For the molecule `c1ccc(NCc2ccc(OCCCN3CCCCC3)cc2)cc1`, the negative logarithm of the Ki (pKi) on Histamine H3 receptor [2] is 8.08. Molecule `c1cc(OCCCN2CCCCC2)ccc1CC1CCCCC1` showed a negative logarithm of the Ki (pKi) on Histamine H3 receptor [2] of 7.30.

`c1cc(OCCCN2CCCCC2)ccc1CN1CCCCC1` [JNJ-5207852] yielded a Binding in series [3] of 54%. Besides, the negative-log Ki (pKi) on Histamine H3 receptor [4] is 9.34. The half-life in series [5] was greater than 24 h. In turn, `CN(C)Cc1ccc(OCCCN2CCCCC2)cc1` had a pKi on Histamine H3 receptor [2] of 9.03. Still for that read-out and setting: the figure for `c1cc(OCCCC2CCCCC2)ccc1CN1CCCCC1` is 6.20.

Consider `OC1CCN(Cc2ccc(OCCCN3CCCCC3)cc2)CC1`, for which, at Histamine H3 receptor [1], the Kb is 0.229 nM. At Histamine H3 receptor [2], this molecule gave a negative logarithm of the Ki (pKi) of 9.13.

On Histamine H3 receptor [2], `NC(=O)C1CCN(Cc2ccc(OCCCN3CCCCC3)cc2)CC1` gave a negative-log Ki (pKi) of 9.02. Still for that read-out and setting: the value for `c1ccc(CC2CCN(Cc3ccc(OCCCN4CCCCC4)cc3)CC2)cc1` was 8.82; that for `c1ccc2c(c1)CCC2NCc1ccc(OCCCN2CCCCC2)cc1` (stereo not given) was 9.08.
